Measurements taken from article PMC5066155 (ACS Medicinal Chemistry Letters, 2016).
Read-outs that look alike come from different tables or passages of the source. One block for each compound: values may come before it.

Tests used:
human OATP1B1 = target: T1, human OATP1B1 (Homo sapiens, UniProt Q9Y6L6); test: Inhibition of pivastatin uptake to HEK293 cells transfected with human OATP1B1; assay type: cell-based
T1 sequence (Q9Y6L6 1-691): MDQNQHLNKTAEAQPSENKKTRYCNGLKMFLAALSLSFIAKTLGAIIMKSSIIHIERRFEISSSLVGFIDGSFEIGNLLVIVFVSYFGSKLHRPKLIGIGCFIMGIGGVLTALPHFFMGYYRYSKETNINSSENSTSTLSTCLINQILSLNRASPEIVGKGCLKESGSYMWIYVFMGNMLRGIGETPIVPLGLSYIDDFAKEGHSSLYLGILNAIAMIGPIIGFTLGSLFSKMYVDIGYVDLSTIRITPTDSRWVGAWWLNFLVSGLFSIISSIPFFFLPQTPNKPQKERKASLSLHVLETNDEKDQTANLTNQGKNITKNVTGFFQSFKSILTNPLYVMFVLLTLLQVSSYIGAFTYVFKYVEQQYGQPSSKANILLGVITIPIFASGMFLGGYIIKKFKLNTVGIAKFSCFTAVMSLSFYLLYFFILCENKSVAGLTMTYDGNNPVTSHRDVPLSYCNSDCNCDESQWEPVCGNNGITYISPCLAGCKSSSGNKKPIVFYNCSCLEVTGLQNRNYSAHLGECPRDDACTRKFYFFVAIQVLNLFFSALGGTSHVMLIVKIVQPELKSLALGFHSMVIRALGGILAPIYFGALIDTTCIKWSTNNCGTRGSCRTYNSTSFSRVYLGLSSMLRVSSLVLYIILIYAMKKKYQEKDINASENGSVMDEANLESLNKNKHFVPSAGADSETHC
Outline: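 HEK293 cells transfected with human OATP1B1 are used to measure the test compound's inhibition of pivastatin uptake into the cells. The IC50 is reported as an estimated value. Results are means of at least two experiments, with experimental error within 20% of the value.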

[1] = test system: human plasma sPLA2 activity; test: Human plasma sPLA2 inhibition assay; assay type: biochemical
Outline: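 Inhibition of endogenous sPLA2 activity in human plasma, run by a previously established protocol. The plasma IC50 is converted to an unbound value: IC50 × Fu/100, where Fu = 100 − human plasma protein binding (%). Values are means of at least two experiments, with experimental error within 20% of the value.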

sPLA2-IIa [2] = target: T2, sPLA2-IIa (Homo sapiens, UniProt P14555); test: Ligand efficiency / ligand lipophilicity efficiency from sPLA2-IIa IC50; conditions: pIC50 (sPLA2-IIa) – logD
T2 sequence (P14555 21-144): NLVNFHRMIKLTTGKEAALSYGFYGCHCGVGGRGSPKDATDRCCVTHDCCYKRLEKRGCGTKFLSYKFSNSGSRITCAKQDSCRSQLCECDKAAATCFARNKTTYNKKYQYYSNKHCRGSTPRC

Pharmacokinetics in rat = conditions: in vivo, iv, 2 μmol/kg
IKs = IKs (Homo sapiens, UniProt P51787); test: IonWorks patch clamp, CHO cells expressing IKs; assay type: cell-based
IKs, sequence (P51787 whole entry): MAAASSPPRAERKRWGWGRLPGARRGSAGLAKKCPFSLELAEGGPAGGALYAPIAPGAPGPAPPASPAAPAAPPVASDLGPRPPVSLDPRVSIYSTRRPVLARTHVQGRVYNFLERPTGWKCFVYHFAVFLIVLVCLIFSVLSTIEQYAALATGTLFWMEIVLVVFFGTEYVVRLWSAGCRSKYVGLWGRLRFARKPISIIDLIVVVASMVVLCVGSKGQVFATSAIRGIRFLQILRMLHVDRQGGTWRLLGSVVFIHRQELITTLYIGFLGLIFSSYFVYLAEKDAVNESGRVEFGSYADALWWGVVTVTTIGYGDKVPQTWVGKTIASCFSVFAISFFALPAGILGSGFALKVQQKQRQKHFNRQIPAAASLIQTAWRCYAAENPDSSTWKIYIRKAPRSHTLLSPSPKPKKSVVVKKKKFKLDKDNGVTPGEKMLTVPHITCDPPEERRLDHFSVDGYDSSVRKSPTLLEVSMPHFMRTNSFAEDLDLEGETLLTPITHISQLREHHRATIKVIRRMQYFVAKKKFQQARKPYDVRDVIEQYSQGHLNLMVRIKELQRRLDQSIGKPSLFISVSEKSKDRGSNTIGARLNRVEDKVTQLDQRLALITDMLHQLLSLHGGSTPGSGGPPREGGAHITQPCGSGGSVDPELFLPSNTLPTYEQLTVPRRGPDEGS

sPLA2-IIa [3] = target: T2, sPLA2-IIa; test: sPLA2 inhibition assay using phosphatidylcholine as substrate; assay type: biochemical; conditions: for increase in affinity/potency compared to 1: sPLA2-IIa, relative to compound 1
sPLA2-V = target: T3, sPLA2-V (Homo sapiens, UniProt P39877); test: as above; assay type: biochemical
T3 sequence (P39877 21-138): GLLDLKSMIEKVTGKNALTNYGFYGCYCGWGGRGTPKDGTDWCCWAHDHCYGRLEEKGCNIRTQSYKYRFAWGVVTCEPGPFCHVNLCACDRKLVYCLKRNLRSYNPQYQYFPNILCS

[4] = Intrinsic clearance in human hepatocytes; assay type: in vitro ADME; conditions: pH 7.4
sPLA2-X = target: T4, sPLA2-X (Homo sapiens, UniProt O15496); test: sPLA2 inhibition assay using phosphatidylcholine as substrate; assay type: biochemical
T4 sequence (O15496 43-165): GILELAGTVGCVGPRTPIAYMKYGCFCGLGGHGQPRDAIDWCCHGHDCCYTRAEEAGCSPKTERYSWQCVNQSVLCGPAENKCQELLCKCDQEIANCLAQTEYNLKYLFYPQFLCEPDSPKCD

Pharmacokinetics in dog = conditions: in vivo, iv, 1 μmol/kg
[5] = test system: sPLA2 activity in HepG2 cells; test: sPLA2 activity inhibition in HepG2 cells; assay type: cell-based; conditions: Homo sapiens, HepG2, read-out: sPLA2 activity inhibition IC50
[6] = Toxicological profile in animals; assay type: in vivo; conditions: rats, dogs, and cynomolgus monkeys
[7] = Pharmacokinetics in mouse; conditions: in vivo, iv, 10 μmol/kg
[8] = test system: cynomolgus monkey plasma sPLA2; test: In vitro sPLA2 inhibition in cynomolgus monkey plasma; assay type: biochemical; conditions: read-out: ICu,50
[9] = read-out: plasma ICu,50, plasma sPLA2 IC50 × Fu/100, NA = not active at maximum tested concentration (25 μM)
[10] = read-out: plasma ICu,50, plasma sPLA2 IC50 × Fu/100

- IC50 (human OATP1B1): > 25000 nM
SMILES: CC(Cc1cccc(-c2cc(Cc3ccccc3)ccc2C(N)=O)c1)C(=O)O (stereo not shown) [Compound 7]

- IC50 [1, 10]: 7 nM
- clearance (Pharmacokinetics in rat; Sprague-Dawley): 1 mL/min/kg
- IC50 (IKs): > 33300 nM
- increase in affinity/potency compared to 1 (sPLA2-IIa [3]): 2000 fold
SMILES: NC(=O)c1ccc(Cc2ccccc2)cc1-c1cccc(CCC(=O)O)c1 [Compound 4]

- increase in affinity/potency compared to 1 (sPLA2-IIa [3]): more than 300 fold
SMILES: NC(=O)c1ccc(Cc2ccccc2)cc1-c1cccc(CC(=O)O)c1 [Compound 3]

The remaining lines, values behind:

SMILES: CCc1c(C(=O)C(N)=O)c2c(OCC(=O)O)cccc2n1Cc1ccccc1 [varespladib, reference compound]
- IC50 [1, 9]: 8 nM

SMILES: NC(=O)c1ccc(Cc2ccccc2)cc1 [Compound 1, 4-benzylbenzamide]
- LLE (sPLA2-IIa [2]): 2.2
- IC50 [1, 9]: 900 nM

SMILES: NC(=O)c1ccc(Cc2ccccc2)cc1-c1cccc(CC2(C(=O)O)CC2)c1 [Compound 9]
- IC50 (sPLA2-V): 250 nM
- IC50 [1, 10]: 0.9 nM
- hepatocyte CLint at 1 µM [4]: 21 µL/min/1e6 cells
- IC50 (sPLA2-X): 580 nM
- IC50 (sPLA2-IIa [3]): 18 nM

SMILES: CCC(Cc1cccc(-c2cc(Cc3ccccc3)ccc2C(N)=O)c1)C(=O)O (stereo not shown) [Compound 8]
- IC50 [1, 10]: 0.8 nM

SMILES: C[C@H](Cc1cccc(-c2cc(Cc3ccccc3)ccc2C(N)=O)c1)C(=O)O [(R)-7]
- clearance (Pharmacokinetics in dog): 0.2 mL/min/kg
- IC50 [5]: < 14 nM
- IC50 [1, 10]: 0.1 nM
- clearance (Pharmacokinetics in rat): 1 mL/min/kg
- toxicological profile [6]: favorable toxicological profile
- clearance [7]: 9.2 mL/min/kg
- IC50 [8]: 1 nM
